Hits are enriched below; roughly 1.5% of the tested compounds scored in any of these assays.
LANA-H2B inh = blocks KSHV LANA binding to histone H2A/H2B; cell-free LANA-H2A/H2B peptide, fluorescence polarization; inhibition, % (test concentration not listed); Q9QR71; AID 2629; 320,000 tested, 0.6% active; in the data active = inhibition mostly above about 10%, no sharp cut-off; inactive = mostly below about 6.7%
CaV13 FRET inh = Primary screen for inhibitors of IQ motif and Ca2+-dependent inactivation inhibitor domain binding in CACNA1D, Förster resonance energy transfer in living cells, …; 340,000 tested, 0.098% active; inhibition, % at 12.3 µM; HEK cells, CFP/YFP FRET ICDI-IQ, plate reader, 10 min; percent FRET-ratio fall versus neutral wells;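 active = mean replicate inhibition of at least 30% and at least 1% of replicates passing that level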;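 also: 0% = median of the neutral control wells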
CAL PDZ FP-1 = human CAL PDZ-peptide interaction inhibition. Q9HD26. purified CAL PDZ, TMR-peptide fluorescence polarization, 1 h. inhibition, % at 20 µM. 330,000 tested, 0.02% active;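 active = highest replicate inhibition of at least 40%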;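 also: plate controls were DMSO neutral control wells for no effect and unlabeled competitor peptide control wells for full effect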
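material = purified tagged CAL PDZ domain construct (CerCALP) | compound dosing = 20 µM, one dose | times = 1 h at RT | measured by = fluorescence polarization from S- and P-plane intensities, G-factor corrected | read-out = inhibition from polarization loss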
Keap1 Nrf2 FP = Keap1-Nrf2 (human) interaction inhibition | Q14145 | Keap1 Kelch-Nrf2 peptide fluorescence polarization, 1536-well | inhibition, % at 9.4 µM | 340,000 tested, 0.15% active; in the data active = inhibition above about 12%;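 also: human Keap1 Kelch domain with fluorescein labeled Nrf2 9mer peptide probe; 0% = neutral control wells and 100% = peptide positive control; higher means more block of Keap1 binding to Nrf2 peptide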
Target sequence (Q14145 whole entry, looked up, the tested form may be a part): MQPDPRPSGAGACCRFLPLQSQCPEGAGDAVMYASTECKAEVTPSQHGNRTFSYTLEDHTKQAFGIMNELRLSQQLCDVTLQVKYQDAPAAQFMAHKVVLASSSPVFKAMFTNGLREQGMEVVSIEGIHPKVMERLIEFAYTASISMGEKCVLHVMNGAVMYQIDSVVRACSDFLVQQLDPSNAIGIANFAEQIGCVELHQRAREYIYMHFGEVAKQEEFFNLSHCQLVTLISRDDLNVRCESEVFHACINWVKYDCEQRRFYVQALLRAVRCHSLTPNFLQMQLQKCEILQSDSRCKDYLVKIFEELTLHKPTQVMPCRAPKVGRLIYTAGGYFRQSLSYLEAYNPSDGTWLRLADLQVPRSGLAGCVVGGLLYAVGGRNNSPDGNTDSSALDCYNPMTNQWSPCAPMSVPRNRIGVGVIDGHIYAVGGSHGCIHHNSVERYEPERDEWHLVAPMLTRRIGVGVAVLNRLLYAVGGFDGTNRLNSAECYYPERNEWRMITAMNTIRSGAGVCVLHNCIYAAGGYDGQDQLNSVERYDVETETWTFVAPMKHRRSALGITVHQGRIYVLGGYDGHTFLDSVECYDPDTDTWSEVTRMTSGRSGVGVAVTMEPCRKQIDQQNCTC
C-LANA FP = blocks KSHV LANA C-terminal domain binding to DNA. MBP-C-LANA/FAM-LBS DNA binding, fluorescence polarization. inhibition, % at 9 µM. 340,000 tested, 0.078% active. AID 504423;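 active = highest replicate inhibition at or above 60% at 9 µM, even if other replicates fall short; inactive = all replicates below 60% inhibition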;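 also: 0% = neutral control wells and 100% = 4 µM acridine orange control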
CAL PDZ FP-2 = blocks peptide binding to the human CAL PDZ domain; Q9HD26; purified CAL PDZ, TMR-peptide fluorescence polarization, 1 h; inhibition, % at 24.9 µM; 300,000 tested, 0.92% active; AID 602252;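 active = mean inhibition of at least 30% with at least half of replicates also reaching 30%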;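 also: 0% = DMSO neutral control and 100% = excess unlabeled competitor peptide PRC23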
Numbers without * were called inactive; · = not tested or not shown; + = active, no number.

SMILES	LANA-H2B inh	CaV13 FRET inh	CAL PDZ FP-1	Keap1 Nrf2 FP	C-LANA FP	CAL PDZ FP-2
CCc1ccccc1N1C(=O)CC(Sc2nccc(C)n2)C1=O (centres undefined)	7.7	-2.8	·	-7.5	-0.3	99.7*
CCOC(=O)N1CCC(NC(=O)c2cc(C(=O)Nc3ccc(S(=O)(=O)N4CCOCC4)cc3)ccc2CO)CC1	16.9*	0.9	0.0	-2.8	1.5	-8.4
COc1ccc(NC(=O)CN(C)C(=O)/C=C/c2ccc(S(=O)(=O)N3CCCCCC3)cc2)cc1	110.3*	·	-0.6	-0.8	-0.1	-1.1
COc1ccc(C2=NN(C(=O)c3ccccc3)C(c3ccc(OC)c(OC)c3)C2)c(O)c1 (centres undefined)	·	-4.5	-1.9	-3.9	-2.3	-1.8
Cc1cc(F)ccc1NC(=O)c1cc(S(=O)(=O)N2CCCC2)cn1C	-0.9	-9.8	-0.4	0.3	0.2	68.7*
CC(C)C(=O)NNC(=O)C1CC1(c1ccccc1)c1ccccc1 (centres undefined)	2.6	-20.1	0.1	3.5	-2.3	-2.7
COc1ccc(Cn2c(-c3ccco3)nc3oc4cc(OC)ccc4c(=O)c3c2=O)cc1	4.5	·	-2.4	0.9	0.0	37.7*
CC(=C1N=C(c2ccccc2)OC1=O)c1cccs1	·	-10.6	·	·	·	·
CSc1cccc(NC(=S)N(CCCN2CCCC2)Cc2cccn2Cc2ccc(Cl)cc2)c1	12.9*	-1.0	-2.3	-0.7	-1.1	-1.9
CCOC(=O)C1CCN(S(=O)(=O)c2ccc3oc(=O)ccc3c2)CC1	1.5	-2.9	-0.7	-0.5	-3.0	-3.6
COC(=O)C1=C(C)N(Cc2ccc(C(F)(F)F)cc2)C(=NCc2ccccc2C(F)(F)F)NC1c1cccc(Cl)c1 (centres undefined)	·	-3.7	·	·	·	·
CC(C)N(CCn1c(SCC(=O)Nc2cccnc2Cl)nc2ccccc2c1=O)C(C)C	9.9*	-1.8	0.0	3.5	0.4	·
CN(CCO)c1nc(N)c2c(N)nc3c(c2c1C#N)CC(=O)N3Cc1cccs1	-1.4	-6.5	0.1	-3.0	-1.4	122.9*
COCc1[nH]nc2c1C(c1ccc(C)cc1)NC2=O (centres undefined)	·	-3.5	·	·	·	·
COc1cccc(NC(=S)N2CCN(S(=O)(=O)c3ccc(F)cc3)CC2)c1	-0.8	-6.2	-2.8	0.3	1.9	-0.1
COC(=O)c1ccccc1NC(=O)CSc1nncn1C	11.4	-2.6	-0.4	7.5	0.7	54.7*
Cc1ccc(S(=O)(=O)N2CCC(C(=O)NCCCN3CCCCCC3)CC2)cc1	-0.9	-3.4	-1.2	-2.2	-0.6	-1.8
Cc1ccc(C)n1Cc1ccc(C(=O)O)cc1	1.7	·	-3.1	-4.3	114.5*	·
Cn1c(=O)c(Nc2ccc(Cl)cc2)c2c3c(cccc31)C(=O)c1ccccc1-2	65.6*	-5.4	·	·	·	·
O=C(CNC(=O)c1ccccc1Cl)N/N=C/c1ccc2c(c1)OCO2	-1.2	-2.1	-2.0	0.5	0.5	95.9*
O=C(OCC(=O)N1CCOCC1)c1ccccc1O	-3.7	-5.2	-0.6	-2.9	0.2	-7.1
CN(C)Cc1c(C(=O)N/N=C/c2ccc(OCc3c(F)cccc3Cl)cc2)nnn1-c1nonc1N	-1.5	-3.2	2.4	3.6	1.1	76.6*
COC(=O)c1ccc(NC(=O)CC(=O)Nc2ccc(C(=O)OC)cc2)cc1	-6.0	-1.7	-1.1	-2.8	-0.2	-0.7
CC(=O)Nc1ccc(S(=O)(=O)N2CCCCC2C(=O)O)cc1 (centres undefined)	8.1	-19.7	-1.8	-0.7	-1.6	-3.7
CCN(C[C@H]1N[C@@](Cc2ccccc2)(C(=O)OC)[C@H]2C(=O)N(C)C(=O)[C@@H]12)S(=O)(=O)c1ccc(OC)cc1	+	-5.3	0.6	3.9	-1.5	2.3
SMILES	LANA-H2B inh	CaV13 FRET inh	CAL PDZ FP-1	Keap1 Nrf2 FP	C-LANA FP	CAL PDZ FP-2
COC(=O)[C@]1(C)N[C@H](CN(C)C(=O)Nc2ccc(C)cc2)[C@@H]2C(=O)N(Cc3ccccc3)C(=O)[C@@H]21	-1.4	-4.6	0.6	0.3	0.0	-0.7
Cc1ccccc1N1CCN(C(=O)C2CCC(=O)N(C3CCCC3)C2)CC1 (centres undefined)	1.0	-6.9	0.2	-4.0	2.1	78.7*
Cc1cc(C)c2nc(C(F)(F)F)nc(NCCCN3CCCC3=O)c2c1	19.3*	-4.7	-0.8	-0.8	-1.3	-6.2
O=C(NNS(=O)(=O)c1ccc(Br)cc1)c1ccccc1-n1cccc1	2.0	-5.7	-3.2	4.2	1.6	-21.2
CC1CCCN(C(=O)c2ccc(COc3ccccc3Br)cc2)C1 (centres undefined)	-0.8	-4.5	-1.4	1.0	0.3	39.7*
CN1/C(=C/C=C(C#N)C#N)C(C)(C)c2ccccc21	7.5	12.1	-0.2	-225.6	150.3*	-3.6
O=C(Nc1ccnn1C1CCN(Cc2ccccc2)CC1)C1CCCC1	9.2	-5.0	-0.6	0.0	-1.6	-2.8
COc1ccc(CC(=O)OCC(=O)c2ccc[nH]2)cc1	5.9	-5.3	-2.2	-3.5	0.0	1.9
COC(=O)Cc1nnn2c1[C@@H](C)[C@@H](c1ccccc1Br)O[C@@H](C)C2	·	-4.0	·	·	·	·
CCN1C(=NCC(C)C)N[C@@H](c2cccc(C(F)(F)F)c2)C(C(=O)OC)=C1C	13.1*	-5.8	0.0	-5.2	0.1	5.7
COc1ccc(CN2CCC(n3nccc3NC(=O)C3CC3)CC2)c(OC)c1OC	-0.9	-7.3	0.2	-2.9	-0.3	71.3*
CC(C)OCCCNC(=O)CN1C(=O)CSc2ccc(S(=O)(=O)N3CCCCC3)cc21	21.7*	-2.1	-1.3	-0.4	2.1	1.3
Cc1ccn2c(Nc3ccccc3C)c(-c3ccccn3)nc2c1	-4.1	-1.4	0.1	3.8	0.9	-1.5
Cc1ccccc1Nc1c(-c2ccccn2)nc2ccccn12	-1.9	-3.7	0.2	3.6	0.4	81.5*
COc1ccc(CCNC(=O)CS(=O)Cc2nc(-c3ccccc3Cl)oc2C)cc1OC (centres undefined)	17.0*	-7.2	-2.7	-1.7	-0.9	0.8
Cc1cccc(NC(=O)CSCC(=O)Nc2ccc(N3CCOCC3)cc2N2CCOCC2)c1	·	-3.5	0.0	1.0	-0.5	89.1*
COc1cccc(CNC(=O)[C@H]2CCCN2C(=O)[C@H]2CCCN2C(=O)c2cccc(OC)c2)c1	·	-9.4	·	·	·	·
CC(C)(C)C(=O)c1c(N)[nH]c(C(=O)c2ccccc2)c1-c1ccc([N+](=O)[O-])cc1	·	-15.3	·	·	·	·
C=CCN=C1N[C@@H](c2cccc(C(F)(F)F)c2)C(C(=O)OC)=C(C)N1CC	5.4	-4.3	-0.5	-3.7	-1.2	-7.0
O=C(NCc1ccccc1)[C@@H]1CCCN1C(=O)[C@H]1CCCN1C(=O)c1cc(F)cc(F)c1	·	-3.7	·	·	·	·
COCCSc1nnc(NC(=O)c2ccc(OC)c([N+](=O)[O-])c2)s1	4.4	-6.7	0.9	1.7	-1.0	52.6*
O=C(NCCN1CCCC1)C(c1ccccc1)c1ccccc1	-4.2	7.8	0.4	-1.5	0.1	-5.4
CCN(C(=O)c1ccc2c(SCC(=O)O)c3c(nc2c1)CCC3)c1cc(Cl)ccc1OC	4.2	-6.9	0.4	-0.2	0.0	101.3*
